Data on four molecules can be found in ChEMBL document CHEMBL1125074, “Autoxidation of the serotonergic neurotoxin 5,7-dihydroxytryptamine” (J Med Chem, 1990).

Series [1] can be described thus: Dissociation constant (pKa) was reported after potentiometric titration with 0.2 mM KOH. It is filed as physicochemical.
Series [2] in a line: Compound was autooxidized for 2 hour at 37 degree Celsius in pH 7.4 Pseudo-first-order rate constant. Format: ADME. Conditions: pH 7.4, 2 h. In a few lines:
(§1)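 5,7-DHT (0.5–1.0 mM) autoxidised at 37 °C in pH 7.4 phosphate buffer (μ = 0.2), with air vigorously bubbled through. Loss of 5,7-DHT was followed by HPLC peak area (reversed-phase RP-18; triethylamine/acetic acid mobile phase, pH 3.30; UV detection at 254 nm). The rate constant came from linear ln(peak area) vs time plots over the first 2 h.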

Series [3] can be described thus: Pseudo-first-order rate constant was determined in pH 7.4 phosphate buffer in presence 50 mM EDTA. Format: ADME.
A short description of series [4]: Pseudo-first-order rate constant was determined in pH 7.4 phosphate buffer in presence 70 mM EDTA. It is filed as ADME.
Series [5] in a line: Pseudo-first-order rate constant was determined in pH 7.4 phosphate buffer in presence 0.5 mM EDTA. It is filed as ADME.
A short description of series [6]: Compound was autooxidized for 2 hour at 37 degree Celsius in pH 7.4 phosphate buffer Pseudo-first-order rate constant. Format: ADME. Conditions: pH 7.4, 2 h. In a few lines: as §1
Series [7] can be described thus: Compound was autooxidized for 2 hour at 37 degree Celsius in pH 7.4 phosphate buffer pseudo-first-order rate constant 0.1 mM EDTA. Format: ADME. Conditions: pH 7.4, 2 h.
The nature of series [8]: Dissociation constant (pKa) was determined by spectrophotometric method. Format: physicochemical. An outline of the steps:
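Compound (ca. 0.1 mM) first dissolved in phosphate buffer pH 2.2 (μ = 0.1); UV-visible spectrum recorded, then pH raised in ca. 0.5-unit steps to pH 10 with NaOH, spectrum taken at each step. pKa calculated from the pH-dependent shift in λmax of the two intense UV bands.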

For series [9], the species on record is Mus musculus. The series can be described thus: Compound was evaluated for lethal dose against mouse brain. Format: toxicity, organism-based. The conditions noted are these: in vivo.
Series [10] in a line: Half-life was reported for stability at pH 8. Format: physicochemical. The conditions noted are these: buffer.
The nature of series [11]: Half-life was reported for slow rate of autooxidation reaction. It is filed as ADME.

For `NCCc1c[nH]c2c(O)cc(O)cc12`, in [1], the pKa – broadly, the pH at which an ionisable group is half protonated – is 4.8. Moreover, the K in series [2] worked out at 0.046 min⁻¹; in series [3], 0.014 min⁻¹; in [4] it was 0.015 min⁻¹; in series [5], 0.017 min⁻¹; in [6], 0.012 min⁻¹; in series [7], 0.012 min⁻¹.

The molecule `NCCc1c[nH]c2c1C(=O)C(O)=C(C1=C(O)c3[nH]cc(CCN)c3C(=O)C1=O)C2=O` showed a pKa in series [8] of 6.5.

Turning to `NCCc1c[nH]c2c1C(=O)C(=O)C=C2O`, the LD50 in [9] came out at 21 µg. In series [8], this molecule gave a pKa of 5.6.

For the molecule `CC1(C)CC=CN1[O]`, the half-life (in general, the time needed for the level to fall by half in the phase considered) in [10] worked out at 35 min; in [11] it was 1 min.
